Tb MetRS inh – T. brucei MetRS inhibitors, primary screen, biochemical, luminescence. purified T. brucei MetRS, ATP depletion, Kinase-Glo luminescence. inhibition, % at 11.9 µM. 0.4% of 360,000 active. AID 624268, 2012;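 active = inhibition above a per-plate cutoff of the control wells' mean inhibition plus 3 SD, cut at about 5.5% in these data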;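 also: 0% = DMSO wells median and 100% = median of wells with control inhibitor compound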
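System: purified T. brucei MetRS enzyme / Detection: Kinase-Glo luciferase luminescence reporting remaining unconsumed ATP / Medium: HEPES buffer with MgCl2, KCl, DTT, spermine, BSA, pyrophosphatase / Replication: singlicate, one well per compound / Evaluation: percent inhibition relative to median high and low control wells / Schedule: 2 h aminoacylation at 25 °C after 15 min preincubation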
WT yeast gro inh – growth inhibition of WT strain, primary screen, mitochondrial fusion inhibitor project, WT and mutant strains, chemical genetic | mitochondrial fusion phenotypic screen | inhibition, % at 10 µM | 2.1% of 190,000 active; in the data active = inhibition above about 58%; tested in S. cerevisiae
NR3A LBD binder – binders of NR3A ligand-binding domain, primary screen, biophysical, differential scanning fluorimetry, uHTS | Glutamate receptor ionotropic, NMDA 3A (GRIN3A) ligand-binding domain | NR3A LBD differential scanning fluorimetry, Tm shift; 0% = protein alone, 100% = glycine-bound protein | Tm shift relative to glycine control, % at 25 µM | 2.5% of 340,000 active;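 active = melting temperature shift of at least 10% of the positive control shift, at one fixed dose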
CHOP inh – inhibitors of CHOP promoter induction, primary screen, cell-based, unfolded protein response, luciferase reporter; CHO-K1 CHOP-promoter luciferase, tunicamycin-induced, 15-18 h; inhibition, % at 10 µM; 3.8% of 220,000 active; AID 2732, 2010;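 active = compounds that reduced the stress-induced luciferase reporter signal by more than about 70% of percent inhibition, limit read from the data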;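 also: 0% = tunicamycin plus vehicle and 100% = wells without tunicamycin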
MPTP inh – mitochondrial permeability transition pore inhibitors, primary screen, biochemical, isolated mouse mitochondria, absorbance; Ca2+ swelling absorbance, 30 min; inhibition, % at 10 µM; 1.4% of 360,000 active; AID 602449, 2012;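 active = inhibition of 50% or more, scaled per plate between neutral and stimulator controls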;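 also: 0% = DMSO wells given calcium and 100% = 1 mM EGTA wells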
EBV gp42 inh – Epstein-Barr virus gp42 inhibitors, primary screen, biochemical, uHTS, fluorescence polarization; Fluorescence polarization binding assay, mP read-out; Glycoprotein 42 (Epstein-Barr virus (strain AG876)), Q1HVG2; 0.42% of 220,000 active; inhibition, % (tested at 21.74 µM); in the data active = inhibition above about 50%
Target sequence (Q1HVG2 whole entry, looked up): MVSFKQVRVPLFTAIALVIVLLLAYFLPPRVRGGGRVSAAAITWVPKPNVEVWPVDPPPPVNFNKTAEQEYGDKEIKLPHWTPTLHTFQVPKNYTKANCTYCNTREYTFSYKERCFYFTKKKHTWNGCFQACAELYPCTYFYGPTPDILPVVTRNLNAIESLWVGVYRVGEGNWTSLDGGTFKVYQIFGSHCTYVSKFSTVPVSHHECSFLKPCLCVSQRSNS
MPTP counter – fluorescence retest of MPTP screen hits in isolated mitochondria, single concentration. shares compounds with MPTP inh. membrane potential, Rhodamine 123 fluorescence. inhibition, % at 10 µM. 78% of 5,000 active; in the data active = inhibition above about 22%;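 also: 0% = DMSO vehicle and 100% = positive control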
MPTP abs DR – mitochondrial permeability transition pore inhibitors, dose response, biochemical, absorbance, uHTS hits; shares compounds with MPTP inh; isolated mitochondria swelling; IC50, µM; 58% of 780 active; AID 651561, 2012; in the data active = IC50 below about 20 µM
MPTP counter DR – fluorescent counter-screen in isolated mitochondria, dose response, counter-screen for MPTP inhibitor project, biochemical, fluorescence, uHTS hits; IC50, µM; shares compounds with MPTP inh; 49% of 780 active; AID 651564, 2012; isolated mitochondria counterscreen, fluorescence read-out; in the data active = IC50 below about 80 µM
* hit, by the source's call; . = not tested or not shown. The list is not random: actives were taken first. Their share in the collection is about 6.4%.

SMILES | Tb MetRS inh | WT yeast gro inh | NR3A LBD binder | CHOP inh | MPTP inh | EBV gp42 inh | MPTP counter | others
CC(NC(=S)NC1CCCCC1)c1ccc(C(C)(C)C)cc1 (stereo not given) | -1 | . | 4 | . | 53* | . | 106*
COc1cc(CNn2nnnc2N)cc(Br)c1OCC(=O)NC(C)(C)C | -1 | -4 | 0 | 12 | 0 | -6 | .
O=C(CN(c1cccc(C(F)(F)F)c1)S(=O)(=O)c1ccc(Cl)c([N+](=O)[O-])c1)NCc1ccc(F)cc1 | -1 | -5 | 5 | -88 | 74* | -15 | 67*
O=C(Nc1cccc(Cl)c1)Nc1nc(-c2ccccc2)cs1 | -1 | -3 | 31* | 2 | 94* | -21 | 83*
CC(Cc1cccs1)NC(=O)Nc1ccc(Cl)c(Cl)c1 (stereo not given) | 1 | 81 | 8 | 49 | 96* | -21 | 94*
O=C(CCN1C(=O)/C(=C/c2cccc(Br)c2)SC1=S)Nc1cccnc1 | 0 | 0 | 0 | 87* | 52* | -1 | 9 | MPTP abs DR=>100;MPTP counter DR=20*
CCN(c1ccccc1)S(=O)(=O)c1cc(C(=O)Nc2ccc(F)c(F)c2)ccc1F | 0 | 34 | 10* | 71* | 91* | 11 | 81*
CN(C)c1nc(N)nc(CSc2nnnn2-c2ccc(F)cc2)n1 | -1 | 13 | 1 | -10 | 2 | 8 | .
Clc1cccc(/C(Cc2nc3ccccc3[nH]2)=N\Nc2ccccc2)c1 | 3 | 68 | 13* | 58 | 97* | 7 | 62*
CC(C)(C)c1ccccc1OCCCCCNCCO | 0 | 6 | 2 | -10 | 90* | -13 | -15 | MPTP abs DR=7.9*;MPTP counter DR=>80
O=c1cc(C(F)(F)F)[nH]c2c(C(F)(F)F)cccc12 | 0 | 78* | -5 | -5 | 64* | -7 | 98*
O=c1c2c([nH]c3ccccc13)CCCC2 | 0 | -7 | 1 | 1 | -3 | -22 | .
CCOC(=O)C1(C)CCCCN1C(=O)c1ccccc1OC (stereo not given) | 0 | . | . | . | 0 | . | .
O=C(Nc1ccc(Oc2ncnc3cc(Cl)ccc23)nc1)Nc1cccc(C(F)(F)F)c1 | 1 | . | 98* | 17 | 90* | -24 | 25*
CCOC(=O)c1c(C)[nH]c(C(=O)N/N=C\c2ccccc2O)c1C | 0 | -26 | 17* | 48 | 69* | 1 | 66*
O=C(Nc1ccc(S(=O)(=O)N2CCCCC2)cc1)c1ccccc1Cl | -1 | -19 | -4 | 39 | 0 | -7 | .
Cc1snc(S(=O)(=O)/C(C#N)=N/Nc2cccc(C(F)(F)F)c2)c1C#N | -1 | -15 | 24* | -3 | 104* | 4 | 90*
CN(C(=O)COC(=O)c1cc2c(s1)CCCCC2)C1CCS(=O)(=O)C1 (stereo not given) | 0 | . | 0 | . | 2 | . | .
COc1ccc(/C=C/C(=O)C2CC2)cc1COc1c(C)cccc1C | -1 | 57 | 2 | 27 | 0 | -8 | .
CCOc1ccc(-n2c(SCC(=O)Nc3nccs3)nnc2-c2ccoc2C)cc1 | -1 | . | -2 | 20 | 2 | -20 | .
CCOC(=O)N1CCN(C(=O)c2cc(Cl)c(Cl)cc2C(=O)O)CC1 | -2 | -4 | -2 | 15 | 55* | 1 | -6 | MPTP abs DR=>100;MPTP counter DR=>80
O=C(O)c1ccccc1-c1ccccc1C(=O)Nc1ccccc1 | -1 | 7 | -11 | -4 | -1 | -4 | .
CCOC(=O)N1CC=C2C(C#N)=C(N)C(C#N)(C#N)[C@H](c3ccc(OC(C)C)c(OCC)c3)[C@H]2C1 | 0 | 10 | -3 | 9 | 0 | 3 | .
CC(C)C[C@H](NC(=O)OC(C)(C)C)c1nnc(SCc2cccc(F)c2)o1 | -2 | 22 | 0 | 50 | 4 | -9 | .
Fc1ccccc1CNC(=S)Nc1cccc(C(F)(F)F)c1 | 0 | 35 | 14* | 51 | 74* | 7 | 97*
SMILES | Tb MetRS inh | WT yeast gro inh | NR3A LBD binder | CHOP inh | MPTP inh | EBV gp42 inh | MPTP counter | others
C=CCOc1c(Br)cc(CNc2ccc(NC(=O)C(C)C)cc2)cc1OCC | 1 | -6 | -3 | 26 | -3 | 1 | .
CSc1cccc(NC(=O)Nc2ccccc2)c1 | 0 | 7 | 10 | 28 | 88* | 2 | 110*
COc1ccc(/C(C)=N/N=C2/NC(=O)CC(C(=O)O)S2)cc1 (stereo not given) | -1 | -15 | -1 | -5 | -1 | 9 | .
CCCCCCc1cc2cc(S(=O)(=O)c3ccc(C)cc3)c(=O)oc2cc1O | 0 | 39 | 27* | 86* | 99* | -5 | 78*
O=C(CSc1ccc2nnc(-c3cccnc3)n2n1)N1CCc2ccccc21 | . | 1 | . | . | . | . | .
O=C(CNC(=O)[C@@H]1Cc2ccccc2CN1)NC1CCCC1 | 0 | . | 2 | . | 1 | . | .
CCOC(=O)Cn1c(=O)oc2cc(S(=O)(=O)N(C)c3cccc(C)c3)ccc21 | 0 | . | 4 | -7 | 2 | -15 | .
COc1ccc(CC(=O)Nc2cccc(-c3csc(C)n3)c2)cc1 | -2 | 8 | -4 | 11 | 104* | 5 | 4 | MPTP abs DR=>100;MPTP counter DR=>80
O=C(Nc1cc(Sc2ccccn2)cc([N+](=O)[O-])c1)c1cccc(Cl)c1 | -1 | 44 | 7 | 28 | 95* | -4 | 76*
CCCCNc1nc2c(c(=O)n(C)c(=O)n2C)n1CCC | 0 | -1 | 0 | 8 | -1 | -5 | .
CCOC(=O)c1c(-c2ccccc2)csc1NC(=O)CSc1nnc(C)s1 | -1 | 50 | -1 | 46 | 67* | 5 | 46*
O=C(Nc1ccc([N+](=O)[O-])cc1)Nc1cnccn1 | 0 | . | -18 | . | 69* | . | 89*
CCOc1cc(/C=N/NC(=O)c2ccc(=O)n(C)c2)ccc1O | 0 | 11 | 1 | 15 | 0 | -10 | .
CCc1c(C)c(C#N)c2[nH]c3ccccc3n2c1=S | 0 | . | 11* | 37 | 90* | -10 | 81*
